Data as given in ChEMBL document CHEMBL1165965, “Synthesis and structure-activity relationships of 1,2,3,4-tetrahydropyrido[2,3-b]pyrazines as potent and selective inhibitors of the anaplastic lymphoma kinase” (Bioorg Med Chem, 2010).

Tests used:
[1] = molecular target: T1, Ephrin type-B receptor 1 (Homo sapiens) (UniProt P54762); experiment: Inhibition of EPHB1 at 1 uM
T1 sequence (whole entry): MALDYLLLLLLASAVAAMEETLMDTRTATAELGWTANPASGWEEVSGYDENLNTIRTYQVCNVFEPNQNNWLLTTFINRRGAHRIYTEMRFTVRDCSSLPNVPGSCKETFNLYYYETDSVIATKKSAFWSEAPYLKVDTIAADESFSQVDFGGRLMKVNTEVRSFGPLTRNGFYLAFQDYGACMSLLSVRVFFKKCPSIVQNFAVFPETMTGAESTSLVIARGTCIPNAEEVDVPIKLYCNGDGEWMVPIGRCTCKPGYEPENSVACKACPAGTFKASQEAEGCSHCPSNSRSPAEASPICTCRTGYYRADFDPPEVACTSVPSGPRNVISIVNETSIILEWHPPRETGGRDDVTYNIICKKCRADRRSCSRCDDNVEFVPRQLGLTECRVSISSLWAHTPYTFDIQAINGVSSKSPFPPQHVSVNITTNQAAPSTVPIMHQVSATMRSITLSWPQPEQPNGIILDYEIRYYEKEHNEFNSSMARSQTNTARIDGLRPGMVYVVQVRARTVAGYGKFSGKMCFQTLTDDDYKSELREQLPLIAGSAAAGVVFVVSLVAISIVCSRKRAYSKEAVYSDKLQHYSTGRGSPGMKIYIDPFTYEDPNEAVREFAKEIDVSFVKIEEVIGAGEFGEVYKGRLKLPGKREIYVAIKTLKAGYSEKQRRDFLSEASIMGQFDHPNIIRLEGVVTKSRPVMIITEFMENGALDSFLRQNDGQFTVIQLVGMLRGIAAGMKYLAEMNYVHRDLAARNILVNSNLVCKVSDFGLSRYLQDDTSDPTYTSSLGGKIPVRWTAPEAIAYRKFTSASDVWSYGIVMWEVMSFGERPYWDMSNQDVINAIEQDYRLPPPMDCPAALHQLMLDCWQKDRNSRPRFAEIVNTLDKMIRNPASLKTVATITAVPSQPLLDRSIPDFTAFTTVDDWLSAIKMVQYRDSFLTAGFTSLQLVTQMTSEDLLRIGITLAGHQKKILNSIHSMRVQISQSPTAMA
Method in brief: (§1)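 Single-concentration screen using Ambit Bioscience KINOMEscan technology across a panel of 250–400 kinases. Per-kinase inhibition from this screen was summarized as S(90), the fraction of kinases inhibited by more than 90%.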

[2] = molecular target: Calcium/calmodulin-dependent protein kinase kinase 1 (Homo sapiens) (UniProt Q8N5S9); experiment: Inhibition of CAMKK1 at 1 uM
Method in brief: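 Ambit KINOMEscan screen at a single concentration across a 250–400 kinase panel, recorded as percent inhibition. Selectivity was expressed as S(90), the fraction of kinases inhibited >90%.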

[3] = system: Epidermal growth factor receptor (Homo sapiens), P00533 [G719S]; experiment: Inhibition of EGFR G719S mutant at 1 uM; assay type: protein assay; method in brief: as §1
[4] = molecular target: T2, Dual specificity mitogen-activated protein kinase kinase 3 (Homo sapiens) (UniProt P46734); experiment: Inhibition of MEK3 at 1 uM
T2 sequence (whole entry): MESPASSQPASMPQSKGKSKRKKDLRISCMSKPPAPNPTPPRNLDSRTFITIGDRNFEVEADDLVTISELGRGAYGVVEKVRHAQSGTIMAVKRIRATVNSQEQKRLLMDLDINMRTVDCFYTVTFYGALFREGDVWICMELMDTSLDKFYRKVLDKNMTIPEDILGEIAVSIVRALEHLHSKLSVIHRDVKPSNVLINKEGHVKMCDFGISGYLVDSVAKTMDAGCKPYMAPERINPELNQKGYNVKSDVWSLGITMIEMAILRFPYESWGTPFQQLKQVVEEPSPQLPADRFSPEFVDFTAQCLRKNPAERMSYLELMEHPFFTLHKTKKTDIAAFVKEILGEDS

[5] = molecular target: T3, Serine/threonine-protein kinase TNNI3K (Homo sapiens) (UniProt Q59H18); experiment: Inhibition of TNNI3K at 1 uM
T3 sequence (whole entry): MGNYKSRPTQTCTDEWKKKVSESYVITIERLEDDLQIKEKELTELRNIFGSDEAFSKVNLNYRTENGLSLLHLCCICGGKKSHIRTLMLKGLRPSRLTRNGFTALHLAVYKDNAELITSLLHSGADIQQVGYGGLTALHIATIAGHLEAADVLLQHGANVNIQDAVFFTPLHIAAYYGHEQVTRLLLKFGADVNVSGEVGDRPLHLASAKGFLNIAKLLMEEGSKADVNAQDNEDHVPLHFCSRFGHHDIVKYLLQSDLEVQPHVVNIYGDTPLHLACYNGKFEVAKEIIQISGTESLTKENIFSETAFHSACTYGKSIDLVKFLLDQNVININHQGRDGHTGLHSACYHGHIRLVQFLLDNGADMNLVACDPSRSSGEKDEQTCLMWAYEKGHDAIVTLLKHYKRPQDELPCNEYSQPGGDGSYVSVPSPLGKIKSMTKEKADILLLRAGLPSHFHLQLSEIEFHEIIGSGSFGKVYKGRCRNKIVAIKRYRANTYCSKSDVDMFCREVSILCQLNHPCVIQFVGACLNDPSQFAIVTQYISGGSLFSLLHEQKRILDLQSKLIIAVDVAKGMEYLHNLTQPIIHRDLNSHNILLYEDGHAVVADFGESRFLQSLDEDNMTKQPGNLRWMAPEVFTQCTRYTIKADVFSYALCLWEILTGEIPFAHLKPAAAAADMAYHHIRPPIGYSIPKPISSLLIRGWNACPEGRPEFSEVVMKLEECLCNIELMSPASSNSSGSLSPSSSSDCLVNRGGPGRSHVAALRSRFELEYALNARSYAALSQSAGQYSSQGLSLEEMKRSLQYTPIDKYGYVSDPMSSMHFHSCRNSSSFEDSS

[6] = molecular target: Myosin-IIIa (Homo sapiens) (UniProt Q8NEV4); experiment: Inhibition of MYO3A at 1 uM

Measured: inhibition

Sequence of Epidermal growth factor receptor (Homo sapiens), P00533 [G719S] (P00533 whole entry G719S): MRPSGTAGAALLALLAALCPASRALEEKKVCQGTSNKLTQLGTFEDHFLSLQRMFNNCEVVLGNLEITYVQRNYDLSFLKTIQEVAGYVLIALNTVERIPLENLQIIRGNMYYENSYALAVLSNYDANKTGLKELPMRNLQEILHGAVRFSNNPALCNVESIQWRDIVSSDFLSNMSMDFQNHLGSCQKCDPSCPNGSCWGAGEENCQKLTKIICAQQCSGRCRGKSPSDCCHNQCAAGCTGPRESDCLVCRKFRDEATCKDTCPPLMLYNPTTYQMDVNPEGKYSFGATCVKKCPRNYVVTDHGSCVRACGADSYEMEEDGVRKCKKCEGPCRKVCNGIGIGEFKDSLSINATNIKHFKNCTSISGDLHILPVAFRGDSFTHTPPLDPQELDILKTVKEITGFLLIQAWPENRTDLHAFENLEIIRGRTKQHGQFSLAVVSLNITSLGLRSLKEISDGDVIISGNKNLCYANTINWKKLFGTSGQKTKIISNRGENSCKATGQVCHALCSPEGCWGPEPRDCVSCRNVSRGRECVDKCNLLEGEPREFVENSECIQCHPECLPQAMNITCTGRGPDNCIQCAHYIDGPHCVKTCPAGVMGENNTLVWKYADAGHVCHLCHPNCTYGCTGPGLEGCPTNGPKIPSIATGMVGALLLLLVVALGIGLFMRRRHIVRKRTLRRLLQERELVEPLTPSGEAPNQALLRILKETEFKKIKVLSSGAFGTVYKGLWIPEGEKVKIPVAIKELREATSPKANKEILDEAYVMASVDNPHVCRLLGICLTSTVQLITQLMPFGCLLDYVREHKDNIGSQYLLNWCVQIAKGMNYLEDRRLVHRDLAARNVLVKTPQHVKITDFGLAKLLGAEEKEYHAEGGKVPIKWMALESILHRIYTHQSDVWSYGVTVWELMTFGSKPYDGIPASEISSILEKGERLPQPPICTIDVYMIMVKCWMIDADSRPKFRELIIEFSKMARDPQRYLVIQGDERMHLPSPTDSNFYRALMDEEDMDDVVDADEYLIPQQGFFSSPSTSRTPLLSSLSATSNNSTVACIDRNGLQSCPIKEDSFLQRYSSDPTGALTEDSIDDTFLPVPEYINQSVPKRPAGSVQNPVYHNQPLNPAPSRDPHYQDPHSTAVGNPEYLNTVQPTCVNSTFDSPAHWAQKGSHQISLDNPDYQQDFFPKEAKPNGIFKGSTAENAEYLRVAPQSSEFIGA
Sequence of Myosin-IIIa (Homo sapiens) (Q8NEV4 whole entry): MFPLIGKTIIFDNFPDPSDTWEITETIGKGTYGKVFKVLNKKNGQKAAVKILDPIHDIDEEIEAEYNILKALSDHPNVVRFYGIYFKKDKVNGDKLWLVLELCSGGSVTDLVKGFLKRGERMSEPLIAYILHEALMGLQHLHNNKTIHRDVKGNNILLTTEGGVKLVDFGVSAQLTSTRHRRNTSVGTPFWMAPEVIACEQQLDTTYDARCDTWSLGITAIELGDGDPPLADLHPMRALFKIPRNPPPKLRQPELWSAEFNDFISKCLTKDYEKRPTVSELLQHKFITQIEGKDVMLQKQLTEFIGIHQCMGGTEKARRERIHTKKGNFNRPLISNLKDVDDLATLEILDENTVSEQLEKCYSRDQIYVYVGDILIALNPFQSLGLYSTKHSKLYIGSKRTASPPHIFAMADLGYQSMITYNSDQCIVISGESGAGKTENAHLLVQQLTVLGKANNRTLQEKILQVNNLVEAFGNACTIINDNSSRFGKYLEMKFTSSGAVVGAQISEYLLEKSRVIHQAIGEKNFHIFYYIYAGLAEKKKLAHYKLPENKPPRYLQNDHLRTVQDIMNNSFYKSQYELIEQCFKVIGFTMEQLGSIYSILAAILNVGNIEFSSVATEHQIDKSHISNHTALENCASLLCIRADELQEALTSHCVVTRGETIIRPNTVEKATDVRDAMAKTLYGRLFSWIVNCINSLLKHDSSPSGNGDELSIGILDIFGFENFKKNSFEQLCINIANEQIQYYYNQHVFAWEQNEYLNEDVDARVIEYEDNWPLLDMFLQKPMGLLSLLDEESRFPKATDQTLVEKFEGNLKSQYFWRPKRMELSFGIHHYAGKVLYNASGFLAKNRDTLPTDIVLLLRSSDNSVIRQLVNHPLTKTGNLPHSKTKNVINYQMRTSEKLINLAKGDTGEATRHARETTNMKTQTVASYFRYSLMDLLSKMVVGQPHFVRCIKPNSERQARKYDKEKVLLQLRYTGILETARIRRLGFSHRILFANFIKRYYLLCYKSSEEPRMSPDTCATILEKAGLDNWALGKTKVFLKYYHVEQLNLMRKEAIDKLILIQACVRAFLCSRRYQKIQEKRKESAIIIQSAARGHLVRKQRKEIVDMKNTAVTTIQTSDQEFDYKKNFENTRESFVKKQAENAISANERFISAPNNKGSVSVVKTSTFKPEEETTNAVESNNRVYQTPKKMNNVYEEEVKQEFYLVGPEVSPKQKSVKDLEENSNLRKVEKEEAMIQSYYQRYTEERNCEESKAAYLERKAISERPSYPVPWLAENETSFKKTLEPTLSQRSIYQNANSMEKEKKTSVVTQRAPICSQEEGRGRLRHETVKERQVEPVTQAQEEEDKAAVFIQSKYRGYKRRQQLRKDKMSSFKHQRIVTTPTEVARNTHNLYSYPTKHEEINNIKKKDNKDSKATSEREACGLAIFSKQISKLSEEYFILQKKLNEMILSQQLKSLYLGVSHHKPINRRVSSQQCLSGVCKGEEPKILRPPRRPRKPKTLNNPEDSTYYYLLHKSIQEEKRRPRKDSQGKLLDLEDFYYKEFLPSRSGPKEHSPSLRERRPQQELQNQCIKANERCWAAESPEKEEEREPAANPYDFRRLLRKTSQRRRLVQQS
Sequence of Calcium/calmodulin-dependent protein kinase kinase 1 (Homo sapiens) (Q8N5S9 whole entry, looked up): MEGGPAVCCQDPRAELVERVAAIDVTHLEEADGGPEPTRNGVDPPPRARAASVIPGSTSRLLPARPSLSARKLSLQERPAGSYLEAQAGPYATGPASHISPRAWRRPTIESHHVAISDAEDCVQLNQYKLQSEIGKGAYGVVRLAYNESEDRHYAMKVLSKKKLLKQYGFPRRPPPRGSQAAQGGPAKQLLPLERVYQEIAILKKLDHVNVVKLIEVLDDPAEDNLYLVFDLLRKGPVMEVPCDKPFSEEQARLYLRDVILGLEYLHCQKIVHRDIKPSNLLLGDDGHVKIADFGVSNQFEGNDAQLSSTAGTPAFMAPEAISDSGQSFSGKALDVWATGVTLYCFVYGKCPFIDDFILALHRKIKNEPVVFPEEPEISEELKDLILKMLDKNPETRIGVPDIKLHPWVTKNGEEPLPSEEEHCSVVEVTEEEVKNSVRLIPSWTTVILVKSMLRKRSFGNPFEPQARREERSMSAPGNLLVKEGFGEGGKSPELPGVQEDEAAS

CN1CCN(c2ccc(-c3cnc4c(c3)N(Cc3cc(F)ccc3F)CCN4)cn2)CC1
< 50%: [1] | [2] | [3] | [4] | [5] | [6]

CC(=O)N1CCN(c2cc(-c3cnc4c(c3)N(Cc3cc(Cl)ccc3C(F)(F)F)CCN4)ccn2)CC1
< 50%: [1] | [2] | [3] | [4] | [5] | [6]

CN1CCN(c2ccc(-c3cnc4c(c3)N(Cc3c(F)ccc(F)c3Cl)CCN4)cn2)CC1
< 50%: [1] | [2] | [3] | [4] | [5] | [6]

FC(F)(F)c1ccc(Cl)cc1CN1CCNc2ncc(-c3ccnc(N4CCNCC4)c3)cc21
< 50%: [1] | [2] | [3] | [4] | [5] | [6]

CN1CCN(c2ccc(-c3cnc4c(c3)N(Cc3cc(Cl)ccc3Cl)CCN4)cn2)CC1
< 50%: [1] | [2] | [3] | [4] | [5] | [6]

O=C(c1ccc(-c2cnc3c(c2)N(Cc2cc(Cl)ccc2C(F)(F)F)CCN3)cc1)N1CCC(N2CCCC2)CC1
< 50%: [1] | [2] | [3] | [5]

O=C(O)c1ccc(-c2cnc3c(c2)N(Cc2cc(Cl)ccc2C(F)(F)F)CCN3)cc1
< 50%: [1] | [2] | [3] | [5]

CN1CCN(c2ccc(-c3cnc4c(c3)N(Cc3cc(Cl)ccc3C(F)(F)F)CCN4)cn2)CC1
< 50%: [1] | [2] | [3] | [4] | [5] | [6]

O=C(c1ccc(-c2cnc3c(c2)N(Cc2cc(Cl)ccc2C(F)(F)F)CCN3)cc1)N1CCCCC1
< 50%: [1] | [2] | [3] | [5]

COC1CCN(C(=O)c2ccc(-c3cnc4c(c3)N(Cc3cc(Cl)ccc3C(F)(F)F)CCN4)cc2)CC1
< 50%: [1] | [2] | [3] | [5]
